The nature of data set [1]: Displacement of [3H]-DTG from sigma 2 receptor from rat liver in presence of pantazocine. A general note: In a radioligand displacement assay an active substance lowers the binding of a labelled ligand.
Data set [2] has as its target Sigma non-opioid intracellular receptor 1 (Cavia porcellus, UniProt Q60492). Nature of the data set: Displacement of [3H]-pentazocine from sigma 1 receptor from guinea pig brain membrane.
Data set [3] concerns BXPC-3. The data set can be described thus: Cytotoxicity against human BxPC3 cells during nonproliferating stage assessed as decreased cell death at 100 uM after 18 hrs by crystal violet staining. Format: functional, cell-based. The method in brief:
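BxPC3 cells seeded at increasing densities (1 × 10^5 to 9 × 10^5) 24 h before treatment with 100 µM sigma-2 agonist. After 18 h, washed, fixed in 4% paraformaldehyde 30 min at 37 °C, crystal violet stained 15 min at 37 °C, and imaged by densitometry. Viability given as percent density relative to DMSO-treated cells.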

A short description of data set [4]: Selectivity ratio of IC50 for guinea pig brain sigma 1 receptor to IC50 for rat liver sigma 2 receptor. Summed up: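 Sigma-1 binding used (+)-[3H]-pentazocine (34 Ci/mmol); sigma-2 binding used [3H]-DTG (30 Ci/mmol), per the Matsumoto et al. method. IC50 taken from six to nine test concentrations in two or three experiments, each in duplicate.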
Data set [5] deals with BXPC-3. The data set can be described thus: Cellular uptake in human BxPC3 cells assessed as decrease drug uptake at 25 nM measured after 60 mins by flow cytometric analysis in presence of clathrin inhibitor phenylarsine oxide. Format: ADME, cell-based. The conditions noted are these: bxpc-3, 1 h. Summed up: (§1)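 BxPC3 cells pretreated 60 min at 37 °C with phenylarsine oxide (10 µM; clathrin route) or Filipin III (5 µg/mL; caveolin route), or DMSO vehicle, then washed and resuspended in medium. Compound added at 25 nM; mean FL1 fluorescence read by flow cytometry in kinetic mode over 60 min, expressed as percent of maximum signal.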
A general note: A flow cytometer gives signals particle by particle.

In data set [6] the test system is BXPC-3. Nature of the data set: Drug uptake in human BxPC3 cells assessed as decrease drug uptake at 25 nM measured after 60 mins by flow cytometric analysis in presence of caveolin inhibitor Filipin 3. Format: ADME, cell-based. To be noted: bxpc-3, 1 h. The method in brief:
as §1

In data set [7] the test system is BXPC-3. The data set can be described thus: Drug uptake in human BxPC3 cells assessed as decreased uptake at increasing cell density at 25 nM after 30 min by flow cytometric analysis. To be noted: bxpc-3, 0.5 h. Format: ADME, cell-based. The method in brief: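 BxPC3 cells seeded at increasing densities to give subconfluent (dividing) through confluent (quiescent) cultures. Next day, cells treated with compound at 25 nM for 30 min at 37 °C, and fluorescence intensity measured by flow cytometry.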

Calls of active or inactive are those of the source. No cut-off for these calls is given here.

The results in this text go back to ChEMBL document CHEMBL1821615 (J Med Chem, 2011).

Sequence of Sigma non-opioid intracellular receptor 1 (Q60492 whole entry): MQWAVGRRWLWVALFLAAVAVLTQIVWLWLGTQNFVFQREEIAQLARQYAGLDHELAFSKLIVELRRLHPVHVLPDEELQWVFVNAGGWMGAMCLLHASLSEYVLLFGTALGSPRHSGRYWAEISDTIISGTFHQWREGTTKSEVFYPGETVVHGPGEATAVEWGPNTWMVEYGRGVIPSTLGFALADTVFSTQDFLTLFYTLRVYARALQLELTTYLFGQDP

For orientation: Ki means the dissociation constant of the complex between target and ligand, obtained from inhibition or displacement. As for `CN(C)c1cccc2c(S(=O)(=O)NCCCCCCOc3cccc4c3CCCC4CCCN3CCN(C4CCCCC4)CC3)cccc12` (stereo not given), the inhibition constant Ki in data set [1] amounted to 20.8 nM; in data set [2], 9.08 nM.
For the compound `Fc1cccc(F)c1[C@H]1CC[C@@H](N2CCN(C3CCCCC3)CC2)CC1`, the outcome in data set [3] was inactive.
Regarding `COc1cccc2c1CCCC2CCCN1CCN(C2CCCCC2)CC1` (stereo not given), the Ki in data set [1] worked out at 0.68 nM. For the same compound, in data set [3], the outcome was inactive.
Consider `COc1cccc2c1CCCC2CCCN1CCN(C2CCN(CCCCCCNS(=O)(=O)c3cccc4c(N(C)C)cccc34)CC2)CC1` (stereo not given), for which the results for the Ki in data set [1] and in data set [2] were 5020 nM and over 5000 nM, respectively.
In the case of `O=[N+]([O-])c1ccc(NCCCCCCOc2cccc3c2CCCC3CCCN2CCN(C3CCCCC3)CC2)c2nonc12` (stereo not given), the Ki turned out to be 10.8 nM in data set [1] and 78.7 nM in data set [2]. In addition, the Ratio Ki in data set [4] came to 8. The Drug uptake in data set [5] was 69%; in data set [6], 50%; in data set [7], “Not Active”.
Turning to `COc1cccc2c1CCCC2CCCN1CCN(C2CCN(CCCCCCNc3ccc([N+](=O)[O-])c4nonc34)CC2)CC1` (stereo not given), the Ki in data set [1] is 1720 nM; in data set [2], 2570 nM.
In the case of `O=[N+]([O-])c1ccc(NCCOCCOc2cccc3c2CCCC3CCCN2CCN(C3CCCCC3)CC2)c2nonc12` (stereo not given), the inhibition constant (Ki) was found to be 39.3 nM in data set [1] and 96.2 nM in data set [2]. The Ratio Ki in data set [4] turned out to be 2.5.
Regarding `CN(C)c1cccc2c(S(=O)(=O)NCCOCCOc3cccc4c3CCCC4CCCN3CCN(C4CCCCC4)CC3)cccc12` (stereo not given), the inhibition constant Ki in data set [1] stood at 25.7 nM; in data set [2] it was 19.8 nM.
